# Active and inactive are the calls of the source. No cut-off for these calls is given here.
# Experiments:
# [1] = Antagonist activity at human calcium receptor 1 expressed in HEK293 4.0-7 cells assessed as inhibition of extracellular calcium-induced increase in intracellular calcium level by FLIPR assay; format: functional, cell-based
# In short: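 HEK293 cells stably expressing human CaR, seeded 15K cells/well and grown 48 h at 37 °C. Loaded 45 min at 37 °C with Fluo4 (2 µM final) and probenecid (2.5 mM final) in HBSS with 0.75 mM Ca. Compound (top 25 µM final) was added 5 min at room temperature, then EC80 CaCl challenge, with FLIPR fluorescence read for 65 s.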
# [2] = biological target: T1, Extracellular calcium-sensing receptor (Homo sapiens, UniProt P41180); test: Binding affinity to human parathyroid calcium receptor 1 expressed in HEK293 4.0-7 cells by radioligand binding assay; format: cell-based
# T1 sequence (P41180 whole entry): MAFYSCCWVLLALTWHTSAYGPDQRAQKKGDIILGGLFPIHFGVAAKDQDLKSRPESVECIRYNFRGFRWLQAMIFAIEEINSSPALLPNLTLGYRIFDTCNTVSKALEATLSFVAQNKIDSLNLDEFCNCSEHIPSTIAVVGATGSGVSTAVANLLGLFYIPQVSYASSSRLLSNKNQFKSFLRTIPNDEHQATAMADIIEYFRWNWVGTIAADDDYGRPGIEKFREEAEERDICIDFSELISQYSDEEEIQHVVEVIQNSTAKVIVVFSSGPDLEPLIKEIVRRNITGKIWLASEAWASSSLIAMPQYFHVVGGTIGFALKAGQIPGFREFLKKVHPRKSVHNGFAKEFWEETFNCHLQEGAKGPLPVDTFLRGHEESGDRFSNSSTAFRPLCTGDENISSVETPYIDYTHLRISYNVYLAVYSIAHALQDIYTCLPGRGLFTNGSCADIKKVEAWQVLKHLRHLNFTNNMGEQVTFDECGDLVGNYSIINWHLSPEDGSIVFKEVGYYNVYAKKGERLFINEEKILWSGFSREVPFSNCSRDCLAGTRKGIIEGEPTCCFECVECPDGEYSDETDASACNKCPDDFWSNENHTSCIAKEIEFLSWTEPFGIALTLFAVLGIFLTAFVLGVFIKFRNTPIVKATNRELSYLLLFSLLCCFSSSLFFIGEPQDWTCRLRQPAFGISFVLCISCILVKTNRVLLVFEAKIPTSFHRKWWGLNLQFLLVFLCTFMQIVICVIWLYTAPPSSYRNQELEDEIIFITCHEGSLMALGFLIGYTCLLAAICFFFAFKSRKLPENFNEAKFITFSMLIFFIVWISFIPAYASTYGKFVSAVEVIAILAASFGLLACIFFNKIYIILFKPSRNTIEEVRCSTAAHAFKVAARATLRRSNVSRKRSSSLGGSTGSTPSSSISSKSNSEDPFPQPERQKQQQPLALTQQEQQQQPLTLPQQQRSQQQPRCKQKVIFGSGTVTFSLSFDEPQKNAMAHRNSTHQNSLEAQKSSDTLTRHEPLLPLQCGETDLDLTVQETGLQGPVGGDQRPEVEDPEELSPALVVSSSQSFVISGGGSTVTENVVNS
# In short: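 Membranes from HEK293 4.0-7 cells stably expressing human CaR (4-10 µg) in 50 mM Tris-HCl pH 7.4, 1 mM EDTA, 3 mM MgCl2, 0.1% gelatin, 10% EtOH. Incubated with 2 nM 3H antagonist or 3H calcimimetic ligand for 30 min at 4 °C, then filtered onto PEI-treated GF/C and counted by scintillation. Nonspecific binding taken with 100-fold excess of unlabeled homologous ligand.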
# [3] = biological target: Beta-3 adrenergic receptor (Homo sapiens, UniProt P13945); test: Binding affinity to beta3 adrenoceptor
# Chain of Beta-3 adrenergic receptor (P13945 whole entry): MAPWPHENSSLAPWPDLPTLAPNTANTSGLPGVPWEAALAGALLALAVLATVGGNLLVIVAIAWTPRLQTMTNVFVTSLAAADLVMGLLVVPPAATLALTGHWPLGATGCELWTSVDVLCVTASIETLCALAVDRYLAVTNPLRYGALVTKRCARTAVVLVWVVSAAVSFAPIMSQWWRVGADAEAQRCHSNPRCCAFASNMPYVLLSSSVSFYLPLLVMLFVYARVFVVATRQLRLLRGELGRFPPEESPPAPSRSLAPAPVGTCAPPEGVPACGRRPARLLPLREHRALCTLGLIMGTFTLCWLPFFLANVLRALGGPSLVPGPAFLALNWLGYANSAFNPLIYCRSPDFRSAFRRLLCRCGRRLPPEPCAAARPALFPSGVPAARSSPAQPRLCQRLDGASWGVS
# [4] = biological target: Beta-2 adrenergic receptor (Homo sapiens, UniProt P07550); test: Binding affinity to beta2 adrenoceptor
# Chain of Beta-2 adrenergic receptor (P07550 whole entry): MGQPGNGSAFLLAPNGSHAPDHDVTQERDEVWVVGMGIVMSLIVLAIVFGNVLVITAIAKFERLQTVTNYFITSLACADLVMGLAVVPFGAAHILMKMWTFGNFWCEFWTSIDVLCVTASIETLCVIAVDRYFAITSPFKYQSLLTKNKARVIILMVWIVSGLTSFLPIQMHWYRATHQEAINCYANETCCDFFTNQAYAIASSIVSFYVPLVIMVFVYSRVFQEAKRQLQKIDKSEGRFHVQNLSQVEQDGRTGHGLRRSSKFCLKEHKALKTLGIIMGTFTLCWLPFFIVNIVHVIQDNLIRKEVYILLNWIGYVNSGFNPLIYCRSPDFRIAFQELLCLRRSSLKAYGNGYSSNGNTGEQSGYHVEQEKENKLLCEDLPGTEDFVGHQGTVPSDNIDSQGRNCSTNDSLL
# [5] = biological target: Sodium-dependent dopamine transporter (Homo sapiens, UniProt Q01959); test: Binding affinity to dopamine transporter
# Chain of Sodium-dependent dopamine transporter (Q01959 whole entry): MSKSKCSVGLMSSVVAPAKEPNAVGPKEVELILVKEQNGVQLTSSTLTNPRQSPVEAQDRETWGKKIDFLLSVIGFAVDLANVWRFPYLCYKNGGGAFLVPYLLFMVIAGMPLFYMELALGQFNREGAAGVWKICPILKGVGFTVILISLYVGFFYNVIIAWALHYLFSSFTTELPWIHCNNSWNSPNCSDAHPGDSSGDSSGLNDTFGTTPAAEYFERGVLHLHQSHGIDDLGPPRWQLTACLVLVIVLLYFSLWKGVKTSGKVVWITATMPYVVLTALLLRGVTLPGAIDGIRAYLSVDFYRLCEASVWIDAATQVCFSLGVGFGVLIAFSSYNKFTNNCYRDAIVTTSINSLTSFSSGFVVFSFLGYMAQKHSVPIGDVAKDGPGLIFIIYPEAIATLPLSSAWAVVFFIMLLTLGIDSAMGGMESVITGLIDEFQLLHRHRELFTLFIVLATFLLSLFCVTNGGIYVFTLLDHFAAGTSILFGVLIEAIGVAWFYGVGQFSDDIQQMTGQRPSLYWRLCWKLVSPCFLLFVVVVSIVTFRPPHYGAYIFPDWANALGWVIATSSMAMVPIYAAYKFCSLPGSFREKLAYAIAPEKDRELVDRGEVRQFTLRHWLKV
# [6] = biological target: Sodium-dependent serotonin transporter (Homo sapiens, UniProt P31645); test: Binding affinity to serotonin transporter
# Chain of Sodium-dependent serotonin transporter (P31645 whole entry): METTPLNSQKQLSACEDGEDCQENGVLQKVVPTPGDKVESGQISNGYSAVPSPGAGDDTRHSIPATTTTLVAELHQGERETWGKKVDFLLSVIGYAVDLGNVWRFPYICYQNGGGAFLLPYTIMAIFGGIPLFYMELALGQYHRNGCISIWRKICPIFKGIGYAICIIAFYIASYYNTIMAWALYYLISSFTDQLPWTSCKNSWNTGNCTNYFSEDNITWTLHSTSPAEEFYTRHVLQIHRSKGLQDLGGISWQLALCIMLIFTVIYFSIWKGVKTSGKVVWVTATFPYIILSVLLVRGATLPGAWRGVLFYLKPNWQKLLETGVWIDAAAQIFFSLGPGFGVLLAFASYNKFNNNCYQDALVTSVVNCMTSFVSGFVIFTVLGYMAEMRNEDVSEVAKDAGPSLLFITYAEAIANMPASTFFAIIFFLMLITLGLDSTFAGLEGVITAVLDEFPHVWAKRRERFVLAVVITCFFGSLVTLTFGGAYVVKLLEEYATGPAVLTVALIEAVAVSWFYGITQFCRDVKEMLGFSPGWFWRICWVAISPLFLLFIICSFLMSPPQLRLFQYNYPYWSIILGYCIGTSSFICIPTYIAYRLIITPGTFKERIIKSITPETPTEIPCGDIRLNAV
# [7] = biological target: Sodium-dependent noradrenaline transporter (Homo sapiens, UniProt P23975); test: Binding affinity to norepinephrine transporter
# Chain of Sodium-dependent noradrenaline transporter (P23975 whole entry): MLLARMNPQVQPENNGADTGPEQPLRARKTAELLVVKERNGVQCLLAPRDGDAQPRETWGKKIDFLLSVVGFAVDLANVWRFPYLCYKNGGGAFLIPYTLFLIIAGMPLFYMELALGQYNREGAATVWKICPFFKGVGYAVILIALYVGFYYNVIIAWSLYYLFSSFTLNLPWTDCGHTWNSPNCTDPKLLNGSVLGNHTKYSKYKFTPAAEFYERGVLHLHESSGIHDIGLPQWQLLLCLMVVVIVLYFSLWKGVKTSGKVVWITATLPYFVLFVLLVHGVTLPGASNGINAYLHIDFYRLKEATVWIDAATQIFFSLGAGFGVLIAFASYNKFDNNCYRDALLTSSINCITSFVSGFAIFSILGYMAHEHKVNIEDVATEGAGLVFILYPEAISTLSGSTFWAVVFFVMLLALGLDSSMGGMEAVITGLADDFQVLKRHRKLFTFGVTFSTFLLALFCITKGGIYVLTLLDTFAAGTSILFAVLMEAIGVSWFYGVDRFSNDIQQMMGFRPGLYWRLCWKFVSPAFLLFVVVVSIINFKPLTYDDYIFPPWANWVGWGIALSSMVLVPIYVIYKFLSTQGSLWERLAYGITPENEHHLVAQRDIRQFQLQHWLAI
# Cytochrome P450 2D6 = Cytochrome P450 2D6 (Homo sapiens, UniProt P10635); test: Binding affinity to CYP2D6; format: ADME
# Chain of Cytochrome P450 2D6 (P10635 whole entry): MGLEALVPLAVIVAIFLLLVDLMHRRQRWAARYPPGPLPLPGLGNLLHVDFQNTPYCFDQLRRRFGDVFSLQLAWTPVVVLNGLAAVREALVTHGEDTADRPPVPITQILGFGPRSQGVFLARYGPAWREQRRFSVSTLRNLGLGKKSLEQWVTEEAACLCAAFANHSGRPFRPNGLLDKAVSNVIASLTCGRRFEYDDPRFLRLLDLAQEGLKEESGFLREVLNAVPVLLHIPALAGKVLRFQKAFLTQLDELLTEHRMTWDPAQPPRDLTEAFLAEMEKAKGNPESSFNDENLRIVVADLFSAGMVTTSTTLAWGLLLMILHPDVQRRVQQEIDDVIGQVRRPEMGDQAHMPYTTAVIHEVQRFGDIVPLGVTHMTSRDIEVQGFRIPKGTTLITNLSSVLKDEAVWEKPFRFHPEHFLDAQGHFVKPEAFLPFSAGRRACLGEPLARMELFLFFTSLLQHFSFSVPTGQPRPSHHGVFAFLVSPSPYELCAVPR
# [8] = biological target: Voltage-gated inwardly rectifying potassium channel KCNH2 (Homo sapiens, UniProt Q12809); test: Binding affinity to human ERG
# Chain of Voltage-gated inwardly rectifying potassium channel KCNH2 (Q12809 whole entry): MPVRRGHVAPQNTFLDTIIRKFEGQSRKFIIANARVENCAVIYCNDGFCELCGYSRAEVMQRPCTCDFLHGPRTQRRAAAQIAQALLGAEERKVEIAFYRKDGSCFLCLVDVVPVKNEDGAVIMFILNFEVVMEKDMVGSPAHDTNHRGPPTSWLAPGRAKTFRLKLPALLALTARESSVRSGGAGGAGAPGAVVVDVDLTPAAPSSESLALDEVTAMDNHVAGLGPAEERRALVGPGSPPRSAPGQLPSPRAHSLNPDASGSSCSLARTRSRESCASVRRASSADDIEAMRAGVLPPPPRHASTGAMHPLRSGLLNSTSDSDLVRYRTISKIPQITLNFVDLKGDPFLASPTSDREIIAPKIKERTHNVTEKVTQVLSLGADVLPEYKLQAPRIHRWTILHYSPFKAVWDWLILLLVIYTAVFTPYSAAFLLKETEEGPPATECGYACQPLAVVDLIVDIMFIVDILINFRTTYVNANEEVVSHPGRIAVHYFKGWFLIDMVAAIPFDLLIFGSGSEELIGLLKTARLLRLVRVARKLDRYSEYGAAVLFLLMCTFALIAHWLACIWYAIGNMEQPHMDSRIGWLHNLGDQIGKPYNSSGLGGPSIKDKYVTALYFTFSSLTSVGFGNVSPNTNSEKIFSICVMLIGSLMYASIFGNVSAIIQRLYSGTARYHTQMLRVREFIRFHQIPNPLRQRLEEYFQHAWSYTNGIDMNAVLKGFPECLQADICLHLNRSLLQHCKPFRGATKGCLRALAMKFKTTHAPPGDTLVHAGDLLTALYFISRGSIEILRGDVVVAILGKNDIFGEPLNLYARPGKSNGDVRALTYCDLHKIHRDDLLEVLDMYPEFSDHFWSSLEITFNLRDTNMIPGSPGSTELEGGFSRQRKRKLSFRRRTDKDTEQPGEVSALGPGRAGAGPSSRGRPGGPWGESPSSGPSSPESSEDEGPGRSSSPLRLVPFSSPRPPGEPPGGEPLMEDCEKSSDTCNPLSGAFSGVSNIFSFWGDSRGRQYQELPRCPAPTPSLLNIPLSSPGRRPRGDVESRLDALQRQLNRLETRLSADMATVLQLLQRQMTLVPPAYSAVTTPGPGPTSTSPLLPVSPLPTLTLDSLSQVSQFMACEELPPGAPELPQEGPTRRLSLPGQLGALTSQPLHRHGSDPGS
# Rattus norvegicus [9] = test: Increase in plasma parathyroid hormone level in normal conscious rat at 10 umol/kg, iv by immunoradiometric assay; format: functional, organism-based
# In short: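 Normal conscious rats were given a single iv injection of 10 µmol/kg. Plasma PTH was measured over time by rat PTH(1-34) immunoradiometric assay, n = 6/group, mean ± SE.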
# [10] = Oral bioavailability in rat; format: ADME, organism-based; settings: in vivo
# Rattus norvegicus [11] = species on record: Rattus norvegicus; test: Clearance in rat; format: ADME, organism-based; settings: in vivo
# [12] = Half life in rat; format: ADME, organism-based; settings: in vivo
# [13] = Volume of distribution in rat; format: ADME, organism-based; settings: in vivo
# [14] = Increase in parathyroid hormone release in bovine parathyroid cells; format: functional, cell-based; settings: Bos taurus
# Rattus norvegicus [15] = test: Increase of new bone formation in ovariectomized postmenopausal osteoporosis Sprague-Dawley rat model at 100 umol/kg, po for 5 weeks; format: functional, organism-based
# Rattus norvegicus [16] = test: Increase of resorption of old bone in ovariectomized postmenopausal osteoporosis Sprague-Dawley rat model at 100 umol/kg, po for 5 weeks; format: functional, organism-based
# Rattus norvegicus [17] = test: Effect on net increase in bone mass in ovariectomized postmenopausal osteoporosis Sprague-Dawley rat model at 100 umol/kg, po for 5 weeks; format: functional, organism-based
# Rattus norvegicus [18] = test: Increase of bone mass in ovariectomized postmenopausal osteoporosis Sprague-Dawley rat model at 5 ug/kg, po for 5 weeks; format: functional, organism-based
# Rattus norvegicus [19] = test: Increase of bone mass in 17-beta-estradiol-treated ovariectomized postmenopausal osteoporosis Sprague-Dawley rat model at 100 umol/kg, po for 5 weeks; format: functional, organism-based
# [20] = biological target: Beta-1 adrenergic receptor (Homo sapiens, UniProt P08588); test: Binding affinity to beta-1 adrenoceptor
# Chain of Beta-1 adrenergic receptor (P08588 whole entry): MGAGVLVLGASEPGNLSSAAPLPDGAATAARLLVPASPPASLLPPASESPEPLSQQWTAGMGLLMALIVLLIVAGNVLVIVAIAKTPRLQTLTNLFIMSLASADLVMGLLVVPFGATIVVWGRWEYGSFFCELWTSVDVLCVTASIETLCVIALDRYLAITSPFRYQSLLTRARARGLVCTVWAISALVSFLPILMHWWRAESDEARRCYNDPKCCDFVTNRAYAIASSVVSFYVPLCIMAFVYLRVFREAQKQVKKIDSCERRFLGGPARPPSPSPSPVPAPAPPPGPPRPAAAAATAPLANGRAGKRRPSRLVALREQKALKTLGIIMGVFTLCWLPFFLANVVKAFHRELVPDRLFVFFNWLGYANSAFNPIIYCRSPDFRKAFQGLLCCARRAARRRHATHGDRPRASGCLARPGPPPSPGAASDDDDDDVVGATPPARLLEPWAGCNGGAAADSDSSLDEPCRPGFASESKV
# [21] = Tmax in human; format: ADME, organism-based; settings: in vivo
# [22] = Clearance in women; format: ADME, organism-based; settings: female, human, in vivo
# [23] = Clearance in men; format: ADME, organism-based; settings: male, human, in vivo
# [24] = Volume of distribution in human; format: ADME, organism-based; settings: in vivo
structure (smiles),measurement,setting,value
CCCCOCC(O)CNC(C)(C)Cc1ccc(OC)cc1 (racemic),IC50,[1],2200 nM
same,IC50,[2],3200 nM
COc1ccc(CC(C)(C)NCC(COc2cccc(Cl)c2Cl)OC)cc1 (racemic),IC50,[1],> 3000 nM
same,IC50,[2],950 nM
COc1ccc(CC(C)(C)NC[C@H](O)COc2cccc(Cl)c2Cl)cc1,IC50,[1],340 nM
same,IC50,[2],300 nM
same,EC50,[3]; read-out: EC50,200 nM
same,IC50,[4],1 nM
COc1ccc(CC(C)(C)NCC(O)COC(C)C)cc1 (racemic),IC50,[1],6400 nM
same,IC50,[2],10000 nM
COc1ccc(CC(C)NCC(O)COc2ccccc2)cc1 (racemic),IC50,[1],> 100000 nM
same,IC50,[2],> 10000 nM
COc1ccc(CC(C)(C)NCC(O)COc2ccccc2)cc1 (racemic),IC50,[1],2300 nM
same,IC50,[2],2300 nM
CC(C)(Cc1ccc2ccccc2c1)NC[C@@H](O)COc1cccc(Cl)c1C#N.Cl,IC50,[1],43 nM
same,IC50,[2],3 nM
same,IC50,[5],200 nM
same,IC50,[6],2 nM
same,IC50,[7],200 nM
same,IC50,Cytochrome P450 2D6,45 nM
same,IC50,[8],3 µM
same,Activity,Rattus norvegicus [9],Active
same,bioavailability,[10],11%
same,clearance,Rattus norvegicus [11],74 mL/min/kg
same,half-life,[12],120 min
same,Vd,[13],11 L/kg
same,EC50,[14],41 nM
same,Activity,Rattus norvegicus [15],Active
same,Activity,Rattus norvegicus [16],Active
same,Activity,Rattus norvegicus [17],Active
same,Activity,Rattus norvegicus [18],Active
same,Activity,Rattus norvegicus [19],Active
same,EC50,[3],Not Active
same,IC50,[4],4300 nM
same,EC50,[20],Not Active
COc1ccc(C(C)(C)NCC(O)COc2ccccc2)cc1 (racemic),IC50,[1],> 100000 nM
same,IC50,[2],> 10000 nM
COc1ccc(CC(C)(C)NC[C@@H](O)COc2cccc(Cl)c2Cl)cc1,IC50,[1],38 nM
same,IC50,[2],68 nM
same,EC50,[3],Not Active
same,IC50,[4],300 nM
COc1ccc(CC(C)(C)NCC(O)COc2cccc(Cl)c2C#N)cc1 (racemic),IC50,[1],38 nM
same,IC50,[2],70 nM
same,IC50,[5],1100 nM
same,IC50,[6],34 nM
same,IC50,[7],1000 nM
same,IC50,Cytochrome P450 2D6,76 nM
same,IC50,[8],3.6 µM
same,EC50,[3],Not Active
same,IC50,[4],23 nM
same,EC50,[20],Not Active
COc1ccc(CC(C)(C)NCC(O)COc2ccccc2C#N)cc1 (racemic),IC50,[1],45 nM
same,IC50,[2],140 nM
same,IC50,[5],300 nM
same,IC50,[6],21 nM
same,IC50,[7],300 nM
same,IC50,Cytochrome P450 2D6,36 nM
same,EC50,[3]; read-out: EC50,20 nM
same,IC50,[4],21 nM
same,EC50,[20],Not Active
COc1ccc(CC(C)(C)NCCCOc2cccc(Cl)c2Cl)cc1,IC50,[1],2500 nM
same,IC50,[2],930 nM
CC[C@H](C)[C@H](NC(=O)[C@H](CCC(=O)O)NC(=O)[C@H](CO)NC(=O)[C@@H](NC(=O)[C@@H](N)CO)C(C)C)C(=O)N[C@@H](CCC(N)=O)C(=O)N[C@@H](CC(C)C)C(=O)N[C@@H](CCSC)C(=O)N[C@@H](Cc1cnc[nH]1)C(=O)N[C@@H](CC(N)=O)C(=O)N[C@@H](CC(C)C)C(=O)NCC(=O)N[C@@H](CCCCN)C(=O)N[C@@H](Cc1cnc[nH]1)C(=O)N[C@@H](CC(C)C)C(=O)N[C@@H](CC(N)=O)C(=O)N[C@@H](CO)C(=O)N[C@@H](CCSC)C(=O)N[C@@H](CCC(=O)O)C(=O)N[C@@H](CCCN=C(N)N)C(=O)N[C@H](C(=O)N[C@@H](CCC(=O)O)C(=O)N[C@@H](Cc1c[nH]c2ccccc12)C(=O)N[C@@H](CC(C)C)C(=O)N[C@@H](CCCN=C(N)N)C(=O)N[C@@H](CCCCN)C(=O)N[C@@H](CCCCN)C(=O)N[C@@H](CC(C)C)C(=O)N[C@@H](CCC(N)=O)C(=O)N[C@@H](CC(=O)O)C(=O)N[C@H](C(=O)N[C@@H](Cc1cnc[nH]1)C(=O)N[C@@H](CC(N)=O)C(=O)N[C@@H](Cc1ccccc1)C(=O)O)C(C)C)C(C)C [TERIPARATIDE],Tmax,[21],≤ 30 min
same,clearance,[22],1030 mL/min
same,clearance,[23],1570 mL/min
same,Vd,[24],0.12 L/kg
COc1ccc(CC(C)(C)NC[C@H](O)COc2cccc3[nH]c(=O)[nH]c23)cc1,IC50,[1],11000 nM
same,IC50,[2],31800 nM
same,IC50,[5],1200 nM
same,IC50,[6],61 nM
same,IC50,[7],600 nM
same,IC50,Cytochrome P450 2D6,1260 nM
same,IC50,[8],11.8 µM
same,EC50,[3]; read-out: EC50,7 nM
same,IC50,[4],1.3 nM
same,EC50,[20]; read-out: EC50,3 nM
COc1ccc(CC(C)(C)NCC(O)COc2cccc(Cl)c2Cl)cc1 (racemic),IC50,[1],45 nM
same,IC50,[2],200 nM
same,EC50,[3]; read-out: EC50,200 nM
same,IC50,[4],21 nM
CCCOCC(O)CNC(C)(C)Cc1ccc(OC)cc1 (racemic),IC50,[1],16000 nM
same,IC50,[2],7000 nM
CC(C)(Cc1ccccc1)NCC(O)COc1ccccc1 (racemic),IC50,[1],2300 nM
COc1ccc(CC(C)(C)NCC(O)COc2ccc3ccccc3c2)cc1 (racemic),IC50,[1],1400 nM
same,IC50,[2],1300 nM
COc1ccc(CC(C)(C)NCC(O)COc2ccccc2OC)cc1 (racemic),IC50,[1],15600 nM
same,IC50,[2],3500 nM
COc1ccc(CC(C)(C)NCC(O)COc2cccc(Cl)c2)cc1 (racemic),IC50,[1],470 nM
same,IC50,[2],1000 nM
COc1ccc(C(C)(C)CNCC(O)COc2ccccc2)cc1 (racemic),IC50,[1],> 100000 nM
same,IC50,[2],> 10000 nM
COc1ccc(CC(C)(C)N(C)CC(O)COc2cccc(Cl)c2Cl)cc1 (racemic),IC50,[1],> 3000 nM
same,IC50,[2],2300 nM
COc1ccc(CCC(C)(C)NCC(O)COc2ccccc2)cc1 (racemic),IC50,[1],13000 nM
same,IC50,[2],2780 nM
COc1ccc(CC(C)(C)NCC(O)COc2ccccc2Cl)cc1 (racemic),IC50,[1],490 nM
same,IC50,[2],1000 nM
COc1ccc(CCNCC(O)COc2ccccc2)cc1 (racemic),IC50,[1],> 100000 nM
same,IC50,[2],> 10000 nM
